Reference: ChEMBL document CHEMBL2407062, “Synthesis and anticancer activities of 5,6,7-trimethoxy-N-phenyl(ethyl)-4-aminoquinazoline derivatives” (Eur J Med Chem, 2013)
Calls of active or inactive are those of the source. The rule behind the calls is not given here.

Legend:
[1] = target: T1, Mitogen-activated protein kinase; ERK1/ERK2 (Homo sapiens) (UniProt P27361+P28482); test: Inhibition of EGF-induced ERK1/2 phosphorylation in human PC3 cells at 10 uM incubated for 60 mins prior to EGF-treatment measured after 10 mins by Western blotting analysis; assay type: cell-based; details: PC-3
In short: (§1)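 PC3 cells grown 36–48 h in RPMI 1640 with 10% FBS at 37 °C, then serum-starved 24 h. Treated with compound for 60 min, then EGF 10 ng/mL for 10 min; quenched on ice. Cells washed with cold PBS and lysed in NP-40/SDS buffer with Na3VO4 and NaF. Run on 10% SDS-PAGE, PVDF blot probed for pERK1/2 with actin as loading control, ECL detection.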

PC-3 [2] = test: Growth inhibition of human PC3 cells at 10 uM after 72 hrs by MTT assay relative to control; assay type: functional; details: for inhibition of growth at 10 µM: Homo sapiens, PC-3, 72 h, read-out: GI
In short: (§2)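 Cells in RPMI 1640 with 10% heat-inactivated FBS, 37 °C, 5% CO2. Seeded at 2 × 10³ cells per well. Compounds dissolved in DMSO, diluted in medium, tested at 1–100 μM for 72 h; 0.1% DMSO control. MTT read-out, absorbance at 595 nm. Mean ± SD of triplicate experiments. IC50 taken from the dose–response curve.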

Bcap37 [3] = test: Growth inhibition of human Bcap37 cells at 10 uM after 72 hrs by MTT assay relative to control; assay type: functional; details: for inhibition of growth at 10 µM: Homo sapiens, Bcap37, 72 h, read-out: GI; in short: as §2
BGC-823 [4] = test: Growth inhibition of human BGC823 cells at 10 uM after 72 hrs by MTT assay relative to control; assay type: functional; details: BGC-823, 72 h, read-out: GI; in short: as §2
PC-3 [5] = test: Growth inhibition of human PC3 cells at 1 uM after 72 hrs by MTT assay relative to control; assay type: functional; details: for inhibition of growth at 1 µM: Homo sapiens, PC-3, 72 h, read-out: GI; in short: as §2
[6] = target: T1, Mitogen-activated protein kinase; ERK1/ERK2 (Homo sapiens); test: Inhibition of EGF-induced ERK1/2 phosphorylation in human PC3 cells at 5.12 uM incubated for 60 mins prior to EGF-treatment measured after 10 mins by Western blotting analysis; assay type: cell-based; details: PC-3; in short: as §1
Bcap37 [7] = test: Growth inhibition of human Bcap37 cells at 1 uM after 72 hrs by MTT assay relative to control; assay type: functional; details: for inhibition of growth at 1 µM: Homo sapiens, Bcap37, 72 h, read-out: GI; in short: as §2
BGC-823 [8] = test: Growth inhibition of human BGC823 cells at 1 uM after 72 hrs by MTT assay relative to control; assay type: functional; details: BGC-823, 72 h, read-out: GI; in short: as §2
[9] = target: T1, Mitogen-activated protein kinase; ERK1/ERK2 (Homo sapiens); test: Inhibition of EGF-induced ERK1/2 phosphorylation in human PC3 cells at 1.28 uM incubated for 60 mins prior to EGF-treatment measured after 10 mins by Western blotting analysis; assay type: cell-based; details: PC-3; in short: as §1
BGC-823 [10] = test: Growth inhibition of human BGC823 cells after 72 hrs by MTT assay; assay type: functional, cell-based; details: BGC-823, 72 h; in short: as §2
Bcap37 [11] = test: Growth inhibition of human Bcap37 cells after 72 hrs by MTT assay; assay type: functional, cell-based; details: Bcap37, 72 h; in short: as §2
PC-3 [12] = test: Growth inhibition of human PC3 cells after 72 hrs by MTT assay; assay type: functional, cell-based; details: PC-3, 72 h; in short: as §2

T1 sequence (P27361 whole entry, looked up): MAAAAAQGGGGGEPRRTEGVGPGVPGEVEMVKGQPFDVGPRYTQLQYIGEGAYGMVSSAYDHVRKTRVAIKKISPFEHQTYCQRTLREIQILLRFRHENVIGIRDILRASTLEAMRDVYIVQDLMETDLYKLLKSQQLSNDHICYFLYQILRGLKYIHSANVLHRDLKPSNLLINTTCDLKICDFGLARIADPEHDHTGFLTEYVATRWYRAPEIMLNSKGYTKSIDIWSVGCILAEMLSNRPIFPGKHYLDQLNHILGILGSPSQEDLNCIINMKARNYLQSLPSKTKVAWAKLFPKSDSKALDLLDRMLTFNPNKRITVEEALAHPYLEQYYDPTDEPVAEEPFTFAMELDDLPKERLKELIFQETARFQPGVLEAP
T1 sequence (P28482 whole entry, looked up): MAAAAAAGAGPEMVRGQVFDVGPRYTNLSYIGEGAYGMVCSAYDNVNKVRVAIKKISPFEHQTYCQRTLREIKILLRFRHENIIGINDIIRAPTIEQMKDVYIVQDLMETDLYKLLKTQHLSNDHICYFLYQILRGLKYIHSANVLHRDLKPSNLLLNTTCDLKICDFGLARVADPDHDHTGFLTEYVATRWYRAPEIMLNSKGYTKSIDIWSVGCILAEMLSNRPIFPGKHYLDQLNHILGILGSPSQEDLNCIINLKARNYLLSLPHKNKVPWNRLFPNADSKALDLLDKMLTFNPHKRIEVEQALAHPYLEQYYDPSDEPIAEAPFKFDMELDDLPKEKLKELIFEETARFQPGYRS

SMILES | inhibition [1] | inhibition of growth at 10 µM (PC-3 [2]) [%] | inhibition of growth at 10 µM (Bcap37 [3]) [%] | inhibition of growth at 10 µM (BGC-823 [4]) [%] | inhibition of growth at 1 µM (PC-3 [5]) [%] | inhibition of growth at 1 µM (Bcap37 [7]) [%] | inhibition of growth at 1 µM (BGC-823 [8]) [%] | also measured
COc1cc2ncnc(Nc3ccc(C)cc3)c2c(OC)c1OC | Active | 45.6 | 11.1 | 19.3 | 23.8 | 7.3 | 1.2 | inhibition [6]: Active
COc1cc2ncnc(Nc3c(F)cc(F)cc3Br)c2c(OC)c1OC |  | 43 | 2.2 | 68.4 | 8.1 | 4.3 | 38.5 | 
COc1cc2ncnc(Nc3ccc(C(F)(F)F)cc3)c2c(OC)c1OC | Active | 29 | 32.3 | 17.4 | 7.4 | 8.6 | 2.4 | inhibition [9]: Active
COc1cc2ncnc(Nc3cccc(C(F)(F)F)c3)c2c(OC)c1OC | Active | 46.6 | 23.5 | 24.3 | 14.9 | 21 | 1 | inhibition [9]: Active
COc1cc2ncnc(Nc3cccc(Br)c3)c2cc1OC |  | 62.8 | 43.4 | 32.6 | 21.5 | 19.8 | 9.3 | IC50 (BGC-823 [10]): 14.4 µM; IC50 (Bcap37 [11]): 15.7 µM; IC50 (PC-3 [12]): 8.3 µM
COc1cc2ncnc(Nc3ccc(F)cc3)c2c(OC)c1OC | Active | 9.1 | 10.8 |  | 3.1 | 7.8 |  | inhibition [6]: Active
COc1cc2ncnc(Nc3cccc(Cl)c3)c2c(OC)c1OC [listing 1 of 2 here] |  |  |  |  |  |  |  | growth inhibition (GI) (PC-3 [2]): 11.9%; growth inhibition (GI) (Bcap37 [3]): 28.8%; growth inhibition (GI) (PC-3 [5]): -4.5%; growth inhibition (GI) (Bcap37 [7]): 14.1%
COc1cc2ncnc(Nc3ccccc3[N+](=O)[O-])c2c(OC)c1OC |  | 25.5 | 15.4 |  | 11.3 | -8.3 |  | 
COc1cc2ncnc(Nc3ccc(Cl)cc3)c2c(OC)c1OC |  | 31.3 | 26.4 | 43 | 6.3 | 22.2 | 15.5 | 
COc1cc2ncnc(Nc3ccccc3F)c2c(OC)c1OC | Active | 24 |  |  | 0.9 |  |  | 
COc1cc2ncnc(Nc3cccc(Cl)c3)c2c(OC)c1OC [listing 2 of 2 here] | Active |  |  |  |  |  |  | 
COc1cc(Nc2ncnc3cc(OC)c(OC)c(OC)c23)c(C(=O)O)cc1OC |  | 40.4 | 53.7 | 34.3 | 12.5 | 40.9 | 13.2 | 
COc1cc2ncnc(Nc3cccc([N+](=O)[O-])c3)c2c(OC)c1OC |  | 26.4 | 50 | 16.3 | 14.5 | 31.6 | 9 | 
COc1cc2ncnc(Nc3cccc(C(F)(F)F)c3F)c2c(OC)c1OC |  | 42.7 | 69.3 | 41.9 | 9.2 | 11.3 | 3.9 | 
COc1cc2ncnc(Nc3cc(C(F)(F)F)ccc3Br)c2c(OC)c1OC |  | 25.3 |  | 23.2 | -3.9 |  | 2.1 | 
COc1cc2ncnc(Nc3c(C)cc(C)cc3Br)c2c(OC)c1OC |  | 19.8 |  | 11.4 | 9.7 |  | 0.6 | 
COc1cc2ncnc(Nc3cc(C(F)(F)F)ccc3F)c2c(OC)c1OC | Active | 29.2 | 27.6 |  | 7.6 | 14.4 |  | 
COc1cc2ncnc(Nc3ccc([N+](=O)[O-])cc3)c2c(OC)c1OC |  | 24.9 | -16.3 |  | 7.9 | -12 |  | 
COc1cc2ncnc(Nc3cccc(F)c3)c2c(OC)c1OC.Cl |  |  | 13.5 |  | 14.9 | 7 |  | growth inhibition (GI) (PC-3 [2]): 38.9%
COc1cc2ncnc(NCCc3cccc(F)c3)c2c(OC)c1OC |  | 61.7 | 45.8 | 58.9 | 35.6 | 2.1 | 40.8 | 
COc1cc2ncnc(Nc3cccc(F)c3)c2c(OC)c1OC [listing 1 of 2 here] | Active |  |  |  |  |  |  | inhibition [6]: Active
COc1cc2ncnc(Nc3cc(I)ccc3C(=O)O)c2c(OC)c1OC |  | 22.6 | 20.7 | 51.9 | 14.1 | 19.4 | 42.2 | 
COc1cc2ncnc(Nc3ccc(Br)cc3)c2c(OC)c1OC | Active | 22.2 | 26.1 | 32.6 | 1 | 10.4 | 13.8 | 
COc1cc2ncnc(Nc3ccc(O)cc3)c2c(OC)c1OC | Active | 24.6 | 3.3 |  | 9.3 | -7.5 |  | 
COc1cc2ncnc(Nc3cccc(F)c3)c2c(OC)c1OC [listing 2 of 2 here] |  | 21.5 |  |  |  |  |  | growth inhibition (GI) (PC-3 [5]): 14.7%
COc1cc2ncnc(Nc3cc(F)ccc3Br)c2c(OC)c1OC |  | 34.7 | 18.9 | 60.7 | 12.8 | 10.5 | 12.4 | 
COc1cc2ncnc(Nc3cccc(Cl)c3)c2c(OC)c1OC.Cl |  |  | 17.5 | 23.9 |  | 11 | 5.9 | growth inhibition (GI) (PC-3 [2]): 28.8%; growth inhibition (GI) (PC-3 [5]): 16.9%
COc1cc2ncnc(Nc3ccc(Br)cc3Cl)c2c(OC)c1OC |  | 49.7 | 18.6 |  | -8.4 | 8.7 |  | 
